Source: article PMC3604185 (Biochemical pharmacology, 2013)
Several values for one entry are separate records, joined by “and”; a condition that tells them apart may be missing. Equal entries are not always repeated.

What was measured:
[1] = biological target: T1, hA3AR (Homo sapiens, UniProt P0DMS8); test: FCM competitive binding in hA3AR-CHO whole cells with MRS5218; conditions: read-out: FCM binding at hA3AR, Ki, MRS5218 30 nM tracer, 60 min at 37 °C, 0.4 M sucrose
T1 sequence (P0DMS8 1-318): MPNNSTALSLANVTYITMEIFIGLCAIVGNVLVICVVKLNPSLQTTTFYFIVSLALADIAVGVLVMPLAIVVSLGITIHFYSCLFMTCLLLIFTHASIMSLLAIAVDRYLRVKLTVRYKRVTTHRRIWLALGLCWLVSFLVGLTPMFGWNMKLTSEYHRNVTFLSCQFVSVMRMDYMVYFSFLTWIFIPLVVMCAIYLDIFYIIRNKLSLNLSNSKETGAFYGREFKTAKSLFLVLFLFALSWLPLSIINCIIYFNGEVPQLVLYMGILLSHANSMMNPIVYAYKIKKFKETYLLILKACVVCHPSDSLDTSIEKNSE

[2] = biological target: T2, mA3AR (Mus musculus, UniProt Q61618); test: FCM binding
T2 sequence (Q61618 1-319): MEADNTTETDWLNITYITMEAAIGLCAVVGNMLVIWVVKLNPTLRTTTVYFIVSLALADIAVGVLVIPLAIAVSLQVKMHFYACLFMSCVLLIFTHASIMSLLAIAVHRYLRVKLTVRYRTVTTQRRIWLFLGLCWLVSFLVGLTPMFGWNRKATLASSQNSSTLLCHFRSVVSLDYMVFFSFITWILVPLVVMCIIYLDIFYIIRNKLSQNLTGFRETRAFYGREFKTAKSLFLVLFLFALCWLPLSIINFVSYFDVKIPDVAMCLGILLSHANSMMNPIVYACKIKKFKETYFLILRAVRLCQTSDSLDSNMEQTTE
How it was run: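 HEK293 cells stably expressing mouse A3AR, grown in DMEM with 10% FBS and 0.6 mg/ml G418. Cells were incubated with fluorescent agonist (5–1,000 nM) at 37 °C for varied times. […] Cells were washed in ice-cold PBS and detached with 0.2% EDTA. MFI was read in FL-4 (635 nm laser) and fitted by non-linear least squares.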

[3] = biological target: T1, hA3AR; test: FCM of MRS5704 in AR-expressing HEK293 cells; assay type: binding
[4] = biological target: T3, mA1AR (Mus musculus, UniProt Q60612); assay type: binding; conditions: read-out: Ki, A1AR (mouse), n = 3-4
T3 sequence (Q60612 1-326): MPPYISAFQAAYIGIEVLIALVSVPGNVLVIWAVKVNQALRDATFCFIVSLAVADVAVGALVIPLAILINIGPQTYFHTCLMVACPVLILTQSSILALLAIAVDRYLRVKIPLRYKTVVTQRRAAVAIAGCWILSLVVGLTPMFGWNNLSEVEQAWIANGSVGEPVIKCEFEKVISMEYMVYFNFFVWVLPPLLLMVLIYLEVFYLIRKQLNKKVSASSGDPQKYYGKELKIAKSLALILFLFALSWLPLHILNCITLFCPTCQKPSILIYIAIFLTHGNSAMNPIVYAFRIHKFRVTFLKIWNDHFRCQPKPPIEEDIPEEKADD
How it was run: (§1)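 Membranes from HEK293 cells stably expressing the mouse receptor were used in a competition assay following the human-receptor protocol. Test compound at increasing concentrations was incubated with radioligand and membranes in 50 mM Tris-HCl, pH 7.5, with 10 mM MgCl2, at 25 °C for 60 min. Bound and free were separated by GF/B filtration with ice-cold Tris washes. […] Ki was calculated from IC50 by nonlinear fitting.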

[5] = biological target: T4, mA2AAR (Mus musculus, UniProt Q60613); assay type: binding; conditions: read-out: Ki, A2AAR (mouse), n = 3-4
T4 sequence (Q60613 whole entry): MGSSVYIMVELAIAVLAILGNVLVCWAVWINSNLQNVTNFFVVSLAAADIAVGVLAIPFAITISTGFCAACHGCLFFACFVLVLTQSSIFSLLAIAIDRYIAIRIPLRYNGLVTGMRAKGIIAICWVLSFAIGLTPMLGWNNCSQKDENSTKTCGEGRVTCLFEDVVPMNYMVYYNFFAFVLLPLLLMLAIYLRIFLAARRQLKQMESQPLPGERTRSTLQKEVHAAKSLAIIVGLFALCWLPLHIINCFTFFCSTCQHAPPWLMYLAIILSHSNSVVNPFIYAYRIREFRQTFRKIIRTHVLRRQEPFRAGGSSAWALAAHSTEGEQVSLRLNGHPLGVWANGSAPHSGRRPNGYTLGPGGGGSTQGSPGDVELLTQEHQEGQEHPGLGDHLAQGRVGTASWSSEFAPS
How it was run: as §1

[6] = biological target: T2, mA3AR; assay type: binding; conditions: read-out: Ki, A3AR (mouse), n = 3-4
How it was run: as §1

[7] = biological target: T5, mA2BAR (Mus musculus, UniProt Q60614); test: FCM binding in HEK293 cells expressing mA2BAR; conditions: 1 µM, 2 h
T5 sequence (Q60614 1-332): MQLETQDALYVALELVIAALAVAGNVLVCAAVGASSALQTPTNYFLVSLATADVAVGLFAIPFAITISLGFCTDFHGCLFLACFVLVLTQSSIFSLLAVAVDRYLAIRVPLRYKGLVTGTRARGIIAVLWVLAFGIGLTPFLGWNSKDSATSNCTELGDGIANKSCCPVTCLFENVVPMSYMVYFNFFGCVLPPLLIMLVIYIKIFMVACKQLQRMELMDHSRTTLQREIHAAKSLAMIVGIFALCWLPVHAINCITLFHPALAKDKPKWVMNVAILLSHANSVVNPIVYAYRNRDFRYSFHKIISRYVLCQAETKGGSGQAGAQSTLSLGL
How it was run: (§2)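 Stable HEK293 lines expressing the mouse receptor were grown in DMEM with 10% FBS, 2 mM L-glutamine, penicillin/streptomycin and 0.6 mg/ml G418, then plated for 24 h at 37 °C, 5% CO2. At about 80% confluency, the fluorescent agonist (range 5–1000 nM) was added in fresh medium at 37 °C. Cells were then washed in ice-cold PBS, detached with 0.2% EDTA, spun twice at 400 × g and resuspended in PBS. MFI was read by flow cytometry (635 nm laser, FL-4, log mode).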

[8] = biological target: T3, mA1AR; test: FCM binding in HEK293 cells expressing mA1AR; conditions: 1 µM, 2 h
How it was run: as §2

[9] = biological target: T4, mA2AAR; test: FCM binding in HEK293 cells expressing mA2AAR; conditions: 1 µM, 2 h
How it was run: as §2

[10] = biological target: T6, hA1AR (Homo sapiens, UniProt P30542); conditions: inhibition of radioligand binding at 10 µM, ref [19],[21],[22]; cited from earlier work
T6 sequence (P30542 1-326): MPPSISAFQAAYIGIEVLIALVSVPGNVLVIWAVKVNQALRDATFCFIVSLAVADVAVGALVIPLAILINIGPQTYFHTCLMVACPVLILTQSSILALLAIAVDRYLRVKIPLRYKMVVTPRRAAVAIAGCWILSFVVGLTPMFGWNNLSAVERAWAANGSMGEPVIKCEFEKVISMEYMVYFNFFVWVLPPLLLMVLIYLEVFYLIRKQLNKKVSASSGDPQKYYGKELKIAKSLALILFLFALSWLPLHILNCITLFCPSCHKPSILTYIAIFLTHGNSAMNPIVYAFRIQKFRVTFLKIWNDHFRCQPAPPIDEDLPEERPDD

[11] = biological target: hA2AAR (Homo sapiens, UniProt P29274); conditions: read-out: Ki, A2AAR, ref [21],[22]; cited from earlier work
Sequence of hA2AAR (P29274 whole entry): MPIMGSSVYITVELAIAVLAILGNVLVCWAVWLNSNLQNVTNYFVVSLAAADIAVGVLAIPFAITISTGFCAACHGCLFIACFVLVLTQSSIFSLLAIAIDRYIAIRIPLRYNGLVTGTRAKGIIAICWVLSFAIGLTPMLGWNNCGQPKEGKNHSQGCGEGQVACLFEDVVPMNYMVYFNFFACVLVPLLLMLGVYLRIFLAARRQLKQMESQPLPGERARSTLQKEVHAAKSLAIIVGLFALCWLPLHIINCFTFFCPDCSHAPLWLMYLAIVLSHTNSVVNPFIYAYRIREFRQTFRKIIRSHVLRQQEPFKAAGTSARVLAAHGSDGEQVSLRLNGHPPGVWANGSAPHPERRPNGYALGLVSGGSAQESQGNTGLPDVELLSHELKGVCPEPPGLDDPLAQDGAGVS

## OC[C@H]1O[C@@H](n2cnc3c(NC4CCCC4)ncnc32)[C@H](O)[C@@H]1O [CPA]
[1]
  Ki: 88.4 ± 13.6 nM

## CNC(=O)[C@@]12C[C@@H]1[C@@H](n1cnc3c(NCc4cccc(Cl)c4)nc(C#Cc4ccc5ccc6cccc7ccc4c5c67)nc31)[C@H](O)[C@@H]2O [Compound 2, (1S,2R,3S,4R,5S)-4-(6-(3-chlorobenzylamino)-2-(pyren-1-ylethynyl)-9H-purin-9-yl)-2,3-dihydroxy-N-methylbicyclo[3.1.0]hexane-1-carboxamide]
[2]; AR-expressing HEK293 cells
  specific fluorescent binding by FCM, mA3AR: failed to show specific fluorescent binding
[3]
  specific fluorescent binding by FCM, hA3AR: failed to show specific fluorescent binding

## (1′S,2′R,3′S,4′S,5′S)-4′-[6-(3-chlorobenzylamino)-2-(N-cyanine(β-aminoethylaminocarbonyl)-1-butynyl)-9-yl]-2′,3′-dihydroxybicyclo[3.1.0]hexane-1′-carboxylic acid N-methylamide [Compound 1]
[4]
  Ki: 143 nM
[5]
  Ki: 717 ± 19 nM
[6]
  Ki: 261 ± 29 nM
[2]; 5 nM for 2 h, then NECA (100 µM)
  t1/2 of dissociation: 39.4 ± 4.2 min
[2]; 5 nM, listed as MRS5218
  t1/2 of association: 38 min and 37.8 ± 2.9 min
[2]; 50-300 nM, 2 h, nonspecific with 100 µM NECA
  specific labeling of mA3AR-HEK293 cells: specifically labeled mA3AR-HEK293 cells versus cells expressing other AR subtypes
[2]; read-out: Kd app, saturation, whole cells, 2 h, absence of sucrose
  Kd: 7.52 ± 0.49 nM
[2]; saturation, whole cells, 2 h, absence of sucrose
  Bmax: 99,420±18,110 MESF/cell
[7]
  specific binding to mA2BAR-HEK293 cells: became detectable
[8]
  specific binding to mA1AR-HEK293 cells: not observed
[9]
  specific binding to mA2AAR-HEK293 cells: not observed
[10]
  % inhibition, A1AR: h: 36%
[11]
  Ki: 4730 nM
